# Experimental data collected from several papers.
SMILES,target or system,test,system,conditions,quantity,result
O=C1NN=C(N=Cc2ccccc2)C1=NNn1c(-c2ccccc2)nc2ccccc2c1=O,Vibrio cholerae,"microbial growth, broth dilution",,24 h,MIC,114 µM
OC[C@H]1O[C@@H](n2cnc3c(NC4CCCC4)ncnc32)[C@H](O)[C@@H]1O,,MES seizures,rat,intraperitoneal,ED50,6.7 mg/kg
CCCCCCCCCCCCCCCC(=O)CP(=O)(O)O,Bacillus anthracis,microbial growth,STERNE34F2,,MIC,1.56 µg/mL
CC1=NN(CNc2c(O)c(S(=O)(=O)O)cc3ccccc23)C(=O)C1=NNn1c(-c2ccccc2)nc2ccccc2c1=O,Vibrio cholerae,"microbial growth, broth dilution",,24 h,MIC,83.7 µM
CCOC(=O)Nc1ccc(NCc2ccc(F)cc2)cc1N,,MES seizures,rat,oral,ED50,12.1 mg/kg
O=C(O)CCCCCCCCCCCCCCCc1ccccc1,Leishmania infantum,parasite growth,mouse Splenocyte,"72 h, intracellular, amastigote",IC50,3 to 6 µM
CC1=NN(CNc2ccccn2)C(=O)C1=NNn1c(-c2ccccc2)nc2ccccc2c1=O,Vibrio cholerae,"microbial growth, broth dilution",,24 h,MIC,55.2 µM
CN[C@H](CC(C)C)C(=O)N[C@H]1C(=O)N[C@@H](CC(N)=O)C(=O)N[C@H]2C(=O)N[C@H]3C(=O)N[C@H](C(=O)N[C@H](C(=O)O)c4cc(O)cc(O)c4-c4cc3ccc4O)[C@H](O)c3ccc(c(Cl)c3)Oc3cc2cc(c3O[C@@H]2O[C@H](CO)[C@@H](O)[C@H](O)[C@H]2O[C@H]2C[C@](C)(N)[C@H](O)[C@H](C)O2)Oc2ccc(cc2Cl)[C@H]1O,Bifidobacterium,"microbial growth, agar dilution",,48 h,MIC,2 µg/mL
O=C(CCCCC1CCCCC1)NP(=O)(O)O,Bacillus anthracis,microbial growth,STERNE34F2,,MIC,> 200 µg/mL
O=C(O)c1cn(C2CC2)c2cc(N3CCNCC3)c(F)cc2c1=O,Bacillus anthracis,microbial growth,34F2,,MIC,0.781 µM
CN[C@@H]1[C@H](O)[C@H](NC)[C@H]2O[C@@]3(O)C(=O)C[C@@H](C)O[C@H]3O[C@@H]2[C@H]1O,Bacillus anthracis,microbial growth,STERNE34F2,,MIC,25 µg/mL
CCCCCCCCCCCCCCCC(=O)NS(=O)(=O)Oc1ccc(OC)cc1,Bacillus anthracis,microbial growth,STERNE34F2,,MIC,3.12 µg/mL
CC(C)[C@H](N)C(=O)OCCCCCn1cnc2nc(NCc3ccc(Cl)c(Cl)c3)[nH]c(=O)c21,Bifidobacterium,"microbial growth, agar dilution",,48 h,MIC,32 µg/mL
CCCC(=O)CP(=O)(O)O,Bacillus anthracis,microbial growth,STERNE34F2,,MIC,100 µg/mL
CN[C@H](CC(C)C)C(=O)N[C@H]1C(=O)N[C@@H](CC(N)=O)C(=O)N[C@H]2C(=O)N[C@H]3C(=O)N[C@H](C(=O)N[C@H](C(=O)O)c4cc(O)cc(O)c4-c4cc3ccc4O)[C@H](O)c3ccc(c(Cl)c3)Oc3cc2cc(c3O[C@@H]2O[C@H](CO)[C@@H](O)[C@H](O)[C@H]2O[C@H]2C[C@](C)(N)[C@H](O)[C@H](C)O2)Oc2ccc(cc2Cl)[C@H]1O,Streptococcus pyogenes,microbial growth,,,MIC,0.25 µg/mL
CCCCCCCCCCCCCCCC(=O)NP(=O)(O)O,Bacillus anthracis,microbial growth,STERNE34F2,,MIC,> 200 µg/mL
COc1ccc2cc1Oc1cc(ccc1OC)CCC(N[C@@H]1CCCc3ccccc31)CCCC2 (stereo partly shown),Streptococcus pyogenes,"microbial growth, broth dilution",ATCC700294,,MIC,> 100 µg/mL
C=CCCCCCCCCC(=O)C(F)(F)P(=O)(O)O,Bacillus anthracis,microbial growth,STERNE34F2,,MIC,> 200 µg/mL
CC1=NN(CNc2ccc(C(=O)O)cc2)C(=O)C1=NNn1c(-c2ccccc2)nc2ccccc2c1=O,Vibrio cholerae,"microbial growth, broth dilution",,24 h,MIC,50.5 µM
